The EternaBench riboswitch data

Tests used:
MS2 coat protein [1] = assay: apparent Kd, MS2 coat protein; higher = weaker binding; RNA-MaP array; tryptophan 2.4 mM where present
Outline: (§1)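 SNAP-549-labelled MS2 coat protein, doubled from 0.7 or 1.5 nM to 3 µM, was titrated over designs transcribed by stalled E. coli RNA polymerase on Illumina sequencing-chip clusters. Titrations were run without and then with constant ligand in 100 mM Tris-HCl pH 7.5, 80 mM KCl, 4 mM MgCl2, BSA, DTT, yeast tRNA and Tween-20. The apparent Kd is the median of filtered per-cluster fits to green signal normalised to red-channel RNA signal and control-cluster median Fmax.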

MS2 coat protein [2] = assay: apparent Kd, MS2 coat protein; higher = weaker binding; RNA-MaP array; theophylline 2 mM where present
Outline: as §1

[3] = designed as: OFF switch for tryptophan, no ligand
[4] = ligand present: tryptophan, designed as: OFF switch for tryptophan
[5] = designed as: ON switch for tryptophan, no ligand
[6] = ligand present: tryptophan, designed as: ON switch for tryptophan
[7] = designed as: ON switch for theophylline, no ligand
[8] = ligand present: theophylline, designed as: ON switch for theophylline
[9] = designed as: OFF switch for theophylline, no ligand
[10] = ligand present: theophylline, designed as: OFF switch for theophylline

Row | Sequence | apparent Kd (MS2 coat protein [1]; [3]) [nM] | apparent Kd (MS2 coat protein [1]; [4]) [nM] | apparent Kd (MS2 coat protein [1]; [5]) [nM] | apparent Kd (MS2 coat protein [1]; [6]) [nM] | also measured
1 | GCCGCGGCCGCGAUACACAUGGGUAUGUAACGAGGACCGGUACGGCCGCCACUCGAGAUAAUGUACAUGAGGAUCACCCAUGUAC | 11.5 | 13.3 | – | – | –
2 | AGUACAUGAGGAUCACCCAUGUGCCGGUAACGAGGACCGGUACGGCCGCCACUCGAUGUACCUCAAUUUGAUUGAGAUAAGAAAA | – | – | 41 | 17.4 | –
3 | AAGCUUCGCAUAGGAAAACUAUGUGAAGCUCGAGGACCGGUACGGCCGCCACUCGUCCUCAACAUGAGGAUCACCCAUGUAAUAA | 22.5 | 28.2 | – | – | –
4 | GAUCGACAAAACGUCUAGGAAAACUAGACGCGAGGACCGGUACGGCCGCCACUCGUCCUCACAUGAGGAUCACCCAUGUACGAUC | 31.5 | 177 | – | – | –
5 | ACAUGAGGAUCACCCAUGUGUGUAAAUCCUCGAGGACCGGUACGGCCGCCACUCGAACGAGUGUAAGUUGAAUGUAACAUUCAAC | – | – | 85.5 | 33.7 | –
6 | AUAAGCUGUACCGGAAUAUCCUCAUGUAUACGAGGACCGGUACGGCCGCCACUCGAUAACAUGAGGAUCACCCAUGUAAUAAUAA | 11.2 | 11.2 | – | – | –
7 | GGCACAUAGUCGGCCGCCACUAGAAUAAGAAGGGAAAACAUGAGGAUCACCCAUGUAAAAGGGACUAGGACCGGGACUAUGUGCC | 13.9 | 13 | – | – | –
8 | AGGUGCUGAUCGGCCGCCACUGAGAGGACGUGAACUUUAGCUGGUUACAUGAGGAUCACCCAUGUCAGGACCGGGAUUAGUUUGC | 9.26 | 17.4 | – | – | –
9 | AAUGUGAAGGCGGCCGCCACUGAUAAUAGACAUGAGGAUCACCCAUGUAUAAAUCCUCAAUAAGACAGGACCGGGCCAACUACGU | 105 | 125 | – | – | –
10 | UUUGACGGCGAUCUGGGUUUACCAGAUCGGCGAGGACCGGUACGGCCGCCACUCGUGUUUCUUUGACAUGAGGAUCACCCAUGUA | – | – | 39.1 | 18.4 | –
11 | AGAGCAUUGACGGCCGCCACUCAUGUCACAUGAGGAUCACCCAUGUGAUGGGUGAUCGCCCGGUUGAGGACCGGGUCAAUGCUCA | – | – | 43 | 28.5 | –
12 | ACGGAGAUGUCGGCCGCCACUGAACUCAUGUUCAACAUGAGGAUCACCCAUGUACCUUAGUUUAUCAGGACCGGGACAUAUACGA | 116 | 48.1 | – | – | –
13 | GGGCGCGUGGACCGGCGUGCUCCGCUCCGUCGAGGACCGGUACGGCCGCCACUCGACAUGAGGAUCACCCAUGUGUGAGCUCGCG | 55.2 | 281 | – | – | –
14 | UGGAGUAGGACGGCCGCCACUAUACAAUGUGUAUACAUGAGGAUCACCCAUGUAAUCCUCGGAGAUAGGACCGGGUCAAGUUGUG | 53.6 | 50.5 | – | – | –
15 | GAGUAGAAGACGGCCGCCACUAAACAUGAGGAUCACCCAUGUCGUGAUCCGUUACCUAGAGUAGAUAGGACCGGGUCAUAUAGUC | 30.4 | 30.9 | – | – | –
16 | AUGCAGAGCACGGCCGCCACUCCAUGUAUACAUGAGGAUCACCCAUGUAAUUUGUAUUUUUUAUAGAGGACCGGGUGAAAUGCAA | – | – | 34.3 | 18.2 | –
17 | AGCAACAAGUCGGCCGCCACUCAUAUUACAUGAGGAUCACCCAUGUUUACAUCAAGGUCAUAAUAGAGGACCGGGACAGUUGCAU | – | – | 34.1 | 23.7 | –
18 | CGAAUAUAGACGGCCGCCACUCUACAAACAUGAGGAUCACCCAUGUUCACAUAGAGGAAACUCAUGAGGACCGGGUCAUAGGCUU | – | – | 23.4 | 20 | –
19 | GCAUCCUAGUCGGCCGCCACUGGUACGAACACCUUCACCCGUGUGCACAUGAGGAUCACCCAUGUUAGGACCGGGACUAGGAUGC | – | – | 8.2 | 7.99 | –
20 | AAUGUAUGGCACAUGAGGAUCACCCAUGUGCGAGGACCGGUACGGCCGCCACUCGGUCCUGGGAUCUUACCACUAUACAUUAAUG | 10 | 13.1 | – | – | –
21 | UCCUGCAGAGCGGCCGCCACUGUAUUGCGUGAGGAUGACCCAACAUGAGGAUCACCCAUGUUGUUUAGGACCGGGCUUGCCACGA | 14.2 | 15.5 | – | – | –
22 | AUAACAUGAGGAUCACCCAUGUAUUGGUUACGAGGACCGGUACGGCCGCCACUCGUAUUAUAGUGGUAUUUUGUUUAUAUGAUAA | – | – | 12.6 | 14.1 | –
23 | UAAUAAGUGCCGGUUCUCAGAUCCUCAUGUCGAGGACCGGUACGGCCGCCACUCGAAACAUGAGGAUCACCCAUGUAAUAAUAAU | 51.8 | 34.1 | – | – | –

Row | Sequence | apparent Kd (MS2 coat protein [1]; [3]) [nM] | apparent Kd (MS2 coat protein [1]; [4]) [nM] | apparent Kd (MS2 coat protein [1]; [5]) [nM] | apparent Kd (MS2 coat protein [1]; [6]) [nM] | also measured
24 | UACAUGAGGAUCACCCAUGUCCCAUGUGAACGAGGACCGGUACGGCCGCCACUCGAAUAAGGCGGCACAUGAGGAUCACCCACAU | – | – | 284 | 712 | –
25 | GAUAUGGAAACAUGUCAGAUCCUUACCGGUCGAGGACCGGUACGGCCGCCACUCGAAAAUAAUAAACAUGAGGAUCACCCAUGUA | 14.4 | 32 | – | – | –
26 | UGUAGUACCAGACAUGAGGAUCACCCAUGUCGAGGACCGGUACGGCCGCCACUCGGCAGUUUGCGUCCUCAGGUACUCCGGGUAA | 13 | 15 | – | – | –
27 | CACGAAAGAUCGGCCGCCACUAUUUGAUGUGUUCUUUCACAUGAGGAUCACCCAUGUUCUUUCUUUAGGACCGGGAUUGAGCGUG | 99.4 | 49.5 | – | – | –
28 | AUAUAUACAUGAGGAUCACCCAUGUUAUUACGAGGACCGGUACGGCCGCCACUCGAUAGAGUAGAAGUAAAUUUUAAUUCAUGUA | – | – | 14.5 | 13 | –
29 | UUCUUUGACGAUCUGGGUUUACCAGAUCGACGAGGACCGGUACGGCCGCCACUCGUGUUUUCUUUACAUGAGGAUCACCCAUGUU | – | – | 16.4 | 15.6 | –
30 | UAAACUACACAUGAGGAUCACCCAUGUGGCCGAGGACCGGUACGGCCGCCACUCGUGUGUUAAUAAAAGAACUGCAAGAUUCUUU | – | – | 126 | 92.6 | –
31 | CUACAUUUGUAGAAACCGGUCAACAUUAUUCGAGGACCGGUACGGCCGCCACUCGUAUAUUUUAAUACAUGAGGAUCACCCAUGU | – | – | 11.6 | 12.1 | –
32 | ACAUGAGGAUCACCCAUGUCACGGCACGAUACCAGCUGAUGCGGUGGCCCUUGGCAGCGUGACGUUUGGUCCCGCGGAUGACGGG | – | – | – | – | apparent Kd (MS2 coat protein [2]; [7]): 40.8 nM; apparent Kd (MS2 coat protein [2]; [8]): 16.8 nM
33 | AGACAUGAGGAUCACCCAUGUAGUAUGGAUACCAGAUGUAGAUUAGUCCCUUGGCAGCUGUGGUGAAGUGAUGCAUUGCUCCUAG | – | – | – | – | apparent Kd (MS2 coat protein [2]; [9]): 23.4 nM; apparent Kd (MS2 coat protein [2]; [10]): 25.9 nM
34 | UUAGAUAUGACAGAUACCAGCGUGUUGUAGAACAUGAGGAUCACCCAUGUAGUGAUCGUGCGCCCUUGGCAGCUGGUAUGUUUGG | – | – | – | – | apparent Kd (MS2 coat protein [2]; [7]): 280 nM; apparent Kd (MS2 coat protein [2]; [8]): 881 nM
35 | AAGCUGCCAAGAAGGUGAUCCAAAUGUGAUACCAGCUAGGAAACUAGCCCUUGGCAGCACAUGAGGAUCACCCAUGUAAUAAUAA | – | – | – | – | apparent Kd (MS2 coat protein [2]; [9]): 60.8 nM; apparent Kd (MS2 coat protein [2]; [10]): 182 nM
36 | AGCCCUGUGCUAGAUACCAGCUACAUGAGGAUCACCCAUGUGCGUCAGAAAUGACUGUGUAGCCCUUGGCAGCUACUCGCAUGUA | – | – | – | – | apparent Kd (MS2 coat protein [2]; [9]): 14.5 nM; apparent Kd (MS2 coat protein [2]; [10]): 26 nM
37 | AGCCCUGUACUAGAUACCAGCUACAUGAGGAUCACCCAUGUACGAUAAGACUGUCCAUGUAGCCCUUGGCAGCUGCUCGCAUGUA | – | – | – | – | apparent Kd (MS2 coat protein [2]; [9]): 30.6 nM; apparent Kd (MS2 coat protein [2]; [10]): 68.8 nM
38 | UAUUUGGUGCGCGAGCGCUGGAUAAUUGAUACCAGUGAAGAAGAGCGCCCUUGGCAGCGAAUCCUAACAUGAGGAUCACCCAUGU | – | – | – | – | apparent Kd (MS2 coat protein [2]; [7]): 37 nM; apparent Kd (MS2 coat protein [2]; [8]): 42.1 nM
39 | UUCAAAGGGAACGGUGCUGGUGACAGAGAUACCAGCGCGGUAACGCGCCCUUGGCAGCUCAGAACAUGAGGAUCACCCAUGUAAU | – | – | – | – | apparent Kd (MS2 coat protein [2]; [9]): 13.6 nM; apparent Kd (MS2 coat protein [2]; [10]): 50.2 nM
40 | GCACGACAUGAGGAUCACCCAUGUGCAGAUACCAGUAGGAUAUCCUACCCUUGGCAGCUGAGUGGAUCCGGAGGACCAUGGGUAA | – | – | – | – | apparent Kd (MS2 coat protein [2]; [7]): 38 nM; apparent Kd (MS2 coat protein [2]; [8]): 82.6 nM
41 | AGAUGACACAGUGGAUAGCAAGAUGCCGAUACCAGCUAGGAAACUAGCCCUUGGCAGCGGUACAUGAGGAUCACCCAUGUAUCCU | – | – | – | – | apparent Kd (MS2 coat protein [2]; [9]): 12.2 nM; apparent Kd (MS2 coat protein [2]; [10]): 58.7 nM
42 | AUCGUACCUCAUGAUACCAGCAUGUGAUCAUAACAUGAGGAUCACCCAUGUAAUCAGUGAUGCCCUUGGCAGCGUAGUCGAUACA | – | – | – | – | apparent Kd (MS2 coat protein [2]; [7]): 136 nM; apparent Kd (MS2 coat protein [2]; [8]): 63 nM
43 | AGCUCAUAGAGUGAUACCAGACUACAUGAGGAUCACCCAUGUUUCUUUUGGUUAUCAUGUGUCCCUUGGCAGCACAAGAAGAGCA | – | – | – | – | apparent Kd (MS2 coat protein [2]; [9]): 13.4 nM; apparent Kd (MS2 coat protein [2]; [10]): 114 nM
44 | AUAACAUGAGGAUCACCCAUGUAAGCAGAUACCAGCUAGGAAACUAGCCCUUGGCAGCUGCAUUCCUCAUGUAGGUAUCUGCUAA | – | – | – | – | apparent Kd (MS2 coat protein [2]; [9]): 15.8 nM; apparent Kd (MS2 coat protein [2]; [10]): 62.5 nM
45 | GGUGGGACUUGUGAUACCAGCCUAAUUCGAAUCGAAUUGCACAUGAGGAUCACCCAUGUCGGCCCUUGGCAGCAUGAGUAUUUAU | – | – | – | – | apparent Kd (MS2 coat protein [2]; [7]): 287 nM; apparent Kd (MS2 coat protein [2]; [8]): 20.4 nM
